PMC5879491 (Journal of the American Chemical Society, 2018)

Tests used:
[1] = molecular target: T1, H3R (Homo sapiens, UniProt Q9Y5N1); format: binding; details: for effect of illumination of compound solution at 360 ± 20 nm on affinity: data not shown
Summary of the method: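 A 1 mM stock of test compound was either illuminated at 360 ± 20 nm to PSS (checked by LC–MS) or kept dark; all later handling was in darkness. Competition ran at 10^-5 to 10^-12 M against 1.6 nM [3H]-Nα-methylhistamine. Membranes were homogenates of HEK293T cells PEI-transfected 48 h with human H3R (445 isoform). Incubation was 2 h at 25 °C in 50 mM Tris–HCl pH 7.4, followed by GF/C filtration and scintillation counting. Ki was obtained by Cheng–Prusoff; the shift was pKi cis minus pKi trans.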

[2] = molecular target: hH2R (Homo sapiens, UniProt P25021); test: H2R radioligand binding
[3] = molecular target: T1, H3R; test: Two-electrode voltage clamp; format: cell-based
[4] = Photostability and fatigue resistance under prolonged or repeated illumination; format: physicochemical
[5] = Real-time photoisomerization rate by UV-vis under perpendicular illumination; format: physicochemical; details: 25 μM in 50 mM Tris-HCl pH 7.4 + 1% DMSO-d6
Summary of the method: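 Real-time kinetics: test compound at 25 μM in 50 mM Tris–HCl pH 7.4 with 1% DMSO-d6. Illumination alternated between 360 ± 20 nm and 434 ± 9 nm, delivered perpendicular to the spectrometer beam. Spectra were taken at 1 s intervals, with absorbance followed at 344 or 319 nm depending on compound. Photoisomerization half-lives came from fits to the absorbance data.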

[6] = molecular target: hH4R (Homo sapiens, UniProt Q9H3N8); test: H4R radioligand binding
Sequence of hH4R (Q9H3N8 whole entry): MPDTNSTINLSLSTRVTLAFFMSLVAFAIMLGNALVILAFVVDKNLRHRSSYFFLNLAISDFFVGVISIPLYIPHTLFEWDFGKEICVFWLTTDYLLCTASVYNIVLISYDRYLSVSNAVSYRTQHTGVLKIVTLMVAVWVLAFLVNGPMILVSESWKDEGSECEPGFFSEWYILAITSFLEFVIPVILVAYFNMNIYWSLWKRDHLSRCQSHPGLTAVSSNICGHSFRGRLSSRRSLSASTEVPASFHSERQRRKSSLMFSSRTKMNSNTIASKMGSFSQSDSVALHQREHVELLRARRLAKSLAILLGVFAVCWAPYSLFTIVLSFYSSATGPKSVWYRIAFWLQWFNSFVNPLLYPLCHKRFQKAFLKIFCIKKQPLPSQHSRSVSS

T1 sequence (Q9Y5N1 whole entry, canonical isoform): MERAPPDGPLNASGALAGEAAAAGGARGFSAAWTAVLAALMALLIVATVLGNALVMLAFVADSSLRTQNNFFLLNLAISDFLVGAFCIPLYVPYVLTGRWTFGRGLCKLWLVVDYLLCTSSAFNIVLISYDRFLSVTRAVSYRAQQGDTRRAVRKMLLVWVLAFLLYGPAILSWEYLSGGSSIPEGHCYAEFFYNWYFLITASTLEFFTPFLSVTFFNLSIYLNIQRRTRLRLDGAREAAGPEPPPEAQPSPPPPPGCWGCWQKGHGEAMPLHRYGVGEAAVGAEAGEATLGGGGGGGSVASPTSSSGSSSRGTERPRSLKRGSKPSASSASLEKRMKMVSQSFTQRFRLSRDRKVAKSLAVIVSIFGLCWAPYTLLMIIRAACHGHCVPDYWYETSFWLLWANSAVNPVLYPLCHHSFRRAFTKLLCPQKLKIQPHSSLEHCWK
Sequence of hH2R (P25021 whole entry): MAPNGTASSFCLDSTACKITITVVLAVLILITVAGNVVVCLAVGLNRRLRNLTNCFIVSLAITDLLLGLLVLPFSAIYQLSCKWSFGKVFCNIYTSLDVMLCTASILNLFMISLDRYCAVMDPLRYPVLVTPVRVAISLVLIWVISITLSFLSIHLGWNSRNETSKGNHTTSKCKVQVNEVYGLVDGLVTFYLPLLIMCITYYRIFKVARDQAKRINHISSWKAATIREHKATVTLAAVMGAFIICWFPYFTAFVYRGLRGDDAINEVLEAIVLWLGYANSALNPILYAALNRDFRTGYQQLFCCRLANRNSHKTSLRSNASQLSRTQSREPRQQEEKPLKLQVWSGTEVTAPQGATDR

NCCc1c[nH]cn1 [Histamine]
effect of illumination of compound solution at 360 ± 20 nm on affinity [1]: not affected

O=C(c1cccc(/N=N/c2cccc(OCCCN3CCCCC3)c2)c1)N1CCCC1 [Compound 28]
affinity for H2R [2]: no measurable affinity
change in current upon superfusion of compound only ([3]; noninjected and H3R-GIRK expressing oocytes): did not result in changes in current
photodegradation (1H NMR and LC-MS) ([4]; 48 h illumination at 360 ± 20 nm, 0.77 mW/mm^2): no apparent photodegradation
resistance to fatigue / photobleaching ([4]; over 1000 isomerization cycles, 360 ± 20 and 434 ± 9 nm, 20 s intervals): highly resistant to photobleaching
increase in H3R binding affinity upon photoisomerization ([1]; illumination at 360 nm, PSS cis vs trans, listed as VUF14738): over 10 fold
photoisomerization half-life ([5]; illumination 360 ± 20 nm): 16 ± 0.9 s
photoisomerization half-life ([5]; illumination 434 ± 9 nm): 11 ± 0.3 s
affinity for H4R [6]: no measurable affinity

pertussis toxin
inhibition of GIRK channel activation by histamine (1 μM) ([3]; pretreating the oocytes, 1.37 ng/oocyte): fully inhibited

NC(=NCc1ccc(Cl)cc1)SCCCc1cnc[nH]1 [clobenpropit]
inhibition of GIRK channel activation by histamine (1 μM) ([3]; simultaneous superfusion, 1 μM): fully inhibited

O=C(c1ccc2cc(OCCCN3CCCCC3)ccc2c1)N1CCCC1 [Compound 1]
effect of illumination of compound solution at 360 ± 20 nm on affinity [1]: not affected
